Data taken from PMC3190051 (Bioorganic & medicinal chemistry letters, 2011).
Changes are numbered by the printed parent chain. Where two headings read alike, the source gives them in different places.

Legend:
[1] = system: M2–M5; assay: M2–M5 selectivity, full CRCs in HTS high-expressing CHO cell lines; type: cell-based, rat; settings: read-out: M2–M5 EC50s; HTS high-expressing CHO cell line; average of at least three determinations
[2] = system: TREx293-hM1 cells
[3] = molecular target: T1, M1 (Rattus norvegicus, UniProt P08482); assay: functional M1 agonist assay in rat HTS high-expressing CHO cell line; type: cell-based; settings: 10 µM M1 single point screen
T1 sequence (P08482 1-460): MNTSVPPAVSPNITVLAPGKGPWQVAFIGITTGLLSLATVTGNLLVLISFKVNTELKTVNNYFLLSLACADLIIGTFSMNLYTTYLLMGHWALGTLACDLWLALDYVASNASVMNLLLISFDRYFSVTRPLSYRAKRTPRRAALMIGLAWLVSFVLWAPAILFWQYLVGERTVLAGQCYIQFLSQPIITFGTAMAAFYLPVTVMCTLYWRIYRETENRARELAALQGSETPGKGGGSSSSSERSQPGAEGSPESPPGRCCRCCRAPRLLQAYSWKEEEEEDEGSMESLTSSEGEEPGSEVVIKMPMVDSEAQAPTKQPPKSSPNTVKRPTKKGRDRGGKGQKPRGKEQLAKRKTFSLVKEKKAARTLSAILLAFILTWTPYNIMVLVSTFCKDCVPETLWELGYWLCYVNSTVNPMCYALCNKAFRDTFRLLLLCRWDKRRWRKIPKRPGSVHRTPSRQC

[4] = molecular target: D2 receptor (Homo sapiens, UniProt P14416); assay: functional D2 antagonism CRC; type: cell-based
[5] = intrinsic clearance, rat; type: in vitro ADME
[6] = molecular target: T2, M1 (Homo sapiens, UniProt P11229); assay: M1 agonist assay in new cell lines with expression resembling native levels; type: cell-based, rat and human; settings: new cell lines with expression more closely resembling native levels
T2 sequence (P11229 1-460): T1 sequence (P08482 1-460) with V5A, S254T, S309P, K320R, G337A, V413I

[7] = oral plasma:brain level; type: in vivo, male Sprague-Dawley rats; settings: 10 mg/kg oral, 90 minute endpoint, individual animal
[8] = system: 68 GPCRs, ion channels and transporters (including all the BARs); assay: radioligand binding panel of 68 GPCRs, ion channels and transporters; settings: 10 µM
[9] = system: NMDA receptor currents in hippocampal CA1 pyramidal cells; assay: potentiation of NMDA receptor currents, whole cell recording; type: cell-based; settings: 30 µM
Summary of the method: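 Whole-cell recording of NMDA-evoked currents in hippocampal CA1 pyramidal cells. Current amplitude was normalized and followed over time before, during and after application of 30 µM test compound.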

[10] = intrinsic clearance, human; type: in vitro ADME
[11] = system: NMDA receptor currents in hippocampal CA1 pyramidal cells; settings: cited from earlier work
[12] = system: TREx293-hM1 cells; settings: in cell culture; cited from earlier work
[13] = system: M2–M5; settings: read-out: EC50 versus M2–M5; ML071 probe data; cited from earlier work
[14] = system: 68 GPCRs, ion channels and transporters (including all the BARs); settings: 10 µM; cited from earlier work

Sequence of D2 receptor (P14416 whole entry): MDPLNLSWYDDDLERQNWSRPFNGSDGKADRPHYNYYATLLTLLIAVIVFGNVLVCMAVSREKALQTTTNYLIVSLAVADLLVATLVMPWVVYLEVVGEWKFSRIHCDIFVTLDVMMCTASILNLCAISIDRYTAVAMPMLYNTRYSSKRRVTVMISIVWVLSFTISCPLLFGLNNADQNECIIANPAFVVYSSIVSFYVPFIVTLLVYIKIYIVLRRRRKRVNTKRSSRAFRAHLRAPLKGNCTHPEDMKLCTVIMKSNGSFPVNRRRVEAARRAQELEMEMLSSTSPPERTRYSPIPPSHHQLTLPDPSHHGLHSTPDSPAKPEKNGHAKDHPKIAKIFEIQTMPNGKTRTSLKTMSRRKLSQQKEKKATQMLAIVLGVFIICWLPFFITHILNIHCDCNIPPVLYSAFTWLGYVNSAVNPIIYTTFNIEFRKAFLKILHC

## CCOC(=O)N1CCC(N2CCC[C@@H](NC(=O)c3cccc(F)c3)C2)CC1 [20c]
[1]
  EC50: > 10 µM

## CCOC(=O)N1CCC(N2CCC[C@@H](NC(=O)C3CCCCC3)C2)CC1 [20g]
[1]
  EC50: > 10 µM

## CCOC(=O)N1CCC(N2CCC[C@@H](NC(=O)c3cccc(OC)c3)C2)CC1 [20d]
[1]
  EC50: > 10 µM

## CCOC(=O)N1CCC(N2CCC[C@@H](NC(=O)c3ccc(C)cc3)C2)CC1 [20f]
[1]
  EC50: > 10 µM

## CCOC(=O)N1CCC(N2CCC[C@@H](NC(=O)c3ccccc3)C2)CC1 [20b]
[1]
  EC50: > 10 µM

## CCOC(=O)N1CCC(N2CCC[C@@H](NC(=O)c3ccc(F)cc3C)C2)CC1 [20a]
[1]
  EC50: > 10 µM

## C[N+](C)(C)CCOC(N)=O.[Cl-] [carbachol]
[2]
  increase in soluble APP (sAPPα): significant increase

## CCOC(=O)N1CCC(N2CCC[C@@H](NC(=O)c3ccccc3Cl)C2)CC1 [20j]
[1]
  EC50: > 10 µM

## CCOC(=O)N1CCC(N2CCC[C@@H](NC(=O)c3ccc(F)c(F)c3)C2)CC1 [20e]
[1]
  EC50: > 10 µM

## CCOC(=O)N1CCC(N2C[C@@H]3C[C@H]2CN3C(=O)c2ccccc2C)CC1 [compound 14]
[3]
  M1 activation: less than 30%

## CCOC(=O)N1CCC(N2C[C@H]3CN(C(=O)c4ccccc4C)C[C@H]3C2)CC1 [compound 15]
[3]
  M1 activation: less than 30%

## CCOC(=O)N1CCC(N2CCC[C@@H](NC(=O)c3ccccc3C)C2)CC1 [compound 17]
[4]
  functional activity at the D2 receptor: no functional activity
[5]
  CLint scaled: 23.4 mL/min/kg
[1]
  EC50: > 30 µM
[6]
  ACh Max versus high-expressing HTS lines: slightly lower ACh Max
[7]
  Brain: 1.89 µM
  Brain:Plasma: 1.17
  Plasma: 1.62 µM
[7]; male, Sprague-Dawley, rat, brain, oral, 10 mg/kg
  concentration at 90 min: 2230 nM
[7]; male, Sprague-Dawley, rat, brain/plasma, po, 10 mg/kg, Brain:Plasma
  Kp at 1.5 h: 1.54
[8]
  inhibition in radioligand binding panel: ≤ 30%
[9]
  persistence of potentiation after washout: 10 min
[9]; listed as VU0364572
  effect on NMDA receptor currents: potentiates NMDA receptor currents
[10]
  CLint scaled: 11.2 mL/min/kg
[3]
  M1 activation: full activation of M1

## CCOC(=O)N1CCC(N2CCC[C@@H](NC(=O)C3CCCC3)C2)CC1 [20k]
[1]
  EC50: > 10 µM

## CCOC(=O)N1CCC(N2CCC[C@@H](NC(=O)c3ccc(OC)cc3)C2)CC1 [20i]
[1]
  EC50: > 10 µM

## CCOC(=O)N1CCC(NCCNC(=O)c2ccccc2C)CC1 [compound 8]
[11]
  effect on NMDA receptor currents: potentiated NMDA receptor currents
[12]
  soluble APP (sAPPα): significant increase
[13]
  EC50: > 30 µM
[1]
  EC50: > 30 µM
[14]
  activity in radioligand binding panel: ≤ 50%

## CCOC(=O)N1CCC(N2CCC[C@@H](NC(=O)c3cccs3)C2)CC1 [20h]
[1]
  EC50: > 10 µM

## CCOC(=O)N1CCC(N2CCN(C(=O)c3ccccc3C)CC2)CC1 [compound 13]
[3]
  M1 activation: less than 30%

## CCOC(=O)N1CCC(N2CCC[C@H](NC(=O)c3ccccc3C)C2)CC1 [compound 16]
[3]
  M1 activation: inactive
